From ChEMBL document CHEMBL4513216, “Probing the Open Global Health Chemical Diversity Library for Multistage-Active Starting Points for Next-Generation Antimalarials” (ACS Infect Dis, 2020)

Assay: Toxicity liver stage against HepG2, at 10uM
Format: cell-based
Design: test concentration 10 uM, cell line HepG2-A16-CD81EGFP
Details: human, HepG2-A16-CD81EGFP cells; read-out: INHIBITION
Procedure, shortened: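 Uninfected HepG2-A16-CD81EGFP cells, 3 × 10^3 per well, 1536-well, plated on prespotted compound at 10 μM final, parasite-free screening media added to match infected plates; puromycin 10 μM positive, DMSO 0.5% negative; run in parallel with 48 h PbLuc assay at 37 °C, 5% CO2; viability by CellTiter-Glo luminescence, normalized to controls.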

Structure (SMILES) | cytotoxicity at 10 µM [%]
COCC1CCCN(C(=O)c2ccccc2NCc2cccnc2)C1 (stereo unspecified) | 8.47
CCCn1cc(NC(=O)c2ccc(N(C)CC)cc2)ccc1=O | -0.704
COCCOc1cccc(CNCc2c(C)nn(C)c2N(C)C)c1 | -7.19
CN(Cc1ccco1)Cc1cncc2c1CCN(Cc1ccoc1)C2 | -108
O=C(COCc1ccccc1)N1CCCC(n2cncn2)C1 (stereo unspecified) | -8.6
CC(C)OCCN1CCN(C(=O)c2cccc(CC#N)c2)CC1 | 0.119
CC(C)c1cc(C(=O)N2C[C@@H]3CC[C@H]2CN(Cc2ccccn2)C3)no1 | 2.46
CN(C)Cc1nn(C)c2c1CCN(S(=O)(=O)c1cccs1)C2 | 4.52
Cc1cc(N[C@H](CO)COCc2ccccc2)n2nc(C)cc2n1 | 0.324
CC(C)CNC(=O)N1CC[C@@H]2CN(Cc3cccnc3)S(=O)(=O)[C@@H]2CC1 | -93.6
CC(C)(C)CNC(=O)c1ccc(C(=O)O)nc1 | 10.4
CC(C)[C@@H]1CN(Cc2ccccc2C#N)C[C@H]1N(C)C | -18.7
O=C(NCc1nncn1-c1ccccc1)C1CC(=O)N(CC2CC2)C1 (stereo unspecified) | -2.97
CCn1ccnc1CN1CCCN(C(=O)c2cc(C)nn2CC)CC1 | -5.89
O=C(N1CCCC1)N1CCC2(CC1)C(=O)N(CC1CC1)c1ccccc12 | 7.15
CCOC(=O)c1coc(N2CCC(C(O)CC(C)C)CC2)n1 (stereo unspecified) | 5.78
Cn1ncc2c(NCC(=O)N3CCNCC3)nc(C(C)(C)C)nc21 | -10.6
COc1ccc(-c2cc(C(=O)NCCCn3ccnc3C)n(C)n2)cc1 | -6.67
OC(CN1CCCCc2ccccc21)Cn1cccn1 (stereo unspecified) | 5.55
NC(=O)C1(CNC(=O)CCc2ccc(Cl)s2)CCOCC1 | 9.09
CC(C)CN1CCN(C(=O)NCc2cccnc2-n2cccn2)CC1 | 7.29
CC(C)n1cnnc1CN(C)Cc1cnc(-c2ccco2)nc1 | 10.8
CC(C)Oc1nnc(SCC(=O)NCC(=O)N2CCCC2)s1 | 1.38

Structure (SMILES) | cytotoxicity at 10 µM [%]
O=C(COc1coc(CN2CCOCC2)cc1=O)Nc1ccccc1F | -10.7
Cc1oncc1C(=O)N1CCC2(CCN(Cc3ccccn3)C2=O)C1 (stereo unspecified) | -11.4
CCc1[nH]c2c(CNc3nccc(N)n3)cc(C)cc2c1C | 3.4
Cc1cnccc1-c1cc(NCCO)nc2[nH]ccc12 | 13.8
O=C1COC[C@H]([C@H](O)c2ccc(NC(=O)c3cccnc3)cc2)N1 | 0.317
Cc1nc(O)cc(C2CCCN(Cc3c(Cl)cncc3Cl)C2)n1 (stereo unspecified) | -5.4
CCN(C(=O)c1nc2c(s1)CCCN2S(C)(=O)=O)C(C)C | 3.99
NS(=O)(=O)CC1CCN(c2ncccc2C(F)(F)F)CC1 | -3.16
Cn1cc(CN2CCCn3cnc(CN4CCCC4=O)c3C2)cn1 | -1.39
CCNC(=O)NC[C@H]1Cn2c(-c3ccccc3)cnc2CO1 | -2.12
CC(=O)Nc1nc(CN2CCCCC2Cn2cccn2)cs1 (stereo unspecified) | -6.7
O=C(OCC1CCN(c2ccccc2)C1)c1cscn1 (stereo unspecified) | 1.27
CN1CCC(N2C[C@H](O)C[C@H]2c2nc(Cc3ccccc3)no2)CC1 | 10.7
CC1c2cc(F)ccc2CCN1C(=O)c1[nH]c(=O)[nH]c(=O)c1N (stereo unspecified) | 7.78
Cc1csc(CN2CC[C@H]3C[C@H](c4nnc(C)[nH]4)O[C@@H]3C2)n1 | -19.6
C=C(C)CN1CCN(Cc2cnc(OC)nc2)CC1 | 5.16
CN(CCO)C(=O)Nc1ccn(-c2cccc(C(F)(F)F)c2)n1 | 4.16
CCc1cc(N2CCC(NC3CCOCC3)CC2)nc(N(C)C)n1 | -14.5
Cc1noc(C)c1C(=O)N1C[C@@H]2CC[C@H]1CN(c1cnccn1)C2 | 8.32
Cc1csc(CNC(=O)NCCc2ccc3c(c2)OCCO3)n1 | 4.74
CN(C)Cc1ccc(C2CCCCN2C(=O)c2cccc(CO)n2)cc1 (stereo unspecified) | -16.9
Cc1cc(C)n(CC2CCCN2C(=O)c2cccc3c2OCO3)n1 (stereo unspecified) | -15.7
Cn1ccnc1C1CCN(S(=O)(=O)c2ccc3c(c2)OCCO3)CC1 | -13.5

Structure (SMILES) | cytotoxicity at 10 µM [%]
Cc1ccnc(OCC(=O)N2CCN(c3ncccn3)CC2)n1 | -0.849
COCc1nnc(NC(=O)c2cn(C(C)C)c3ccc(OC)cc23)s1 | -5.86
CS(=O)(=O)c1ccc2c(c1)N(C(=O)Cc1ccc(F)cc1)CCC2 | 9.95
CC(C)(C)OC(=O)N(CCNS(=O)(=O)N1CCOCC1)C1CC1 | -4.43
Cn1ccc(CN2CCC(NC(=O)NC3CCCCC3)CC2)cc1=O | -6.26
CCOc1ccc(C#N)cc1NC(=O)N1CCC(N2CCCC2)C1 (stereo unspecified) | -7.35
c1ccc(-n2ccnc2)c(CNCC2CNc3ccnn3C2)c1 (stereo unspecified) | -8.11
COc1cc(C)c(CN2CCC3(CC2)C(C(=O)O)CC(=O)N3C)cc1C (stereo unspecified) | -8.58
Cc1nn(C)c(C)c1C1CCCN1C(=O)CCCNc1ncccn1 (stereo unspecified) | -3.43
COCCNC(=O)[C@@H]1CCO[C@@H]2CCN(c3ccc(C)nn3)C[C@@H]21 | -73.2
O=C(Cc1cccc(F)c1)NCCNS(=O)(=O)C1CCCC1 | 3.61
COc1ccc(S(=O)(=O)Nc2cnc(N(C)C)nc2)cc1 | -4.45
O=C(Nc1cc(C(F)(F)F)c[nH]c1=O)N1CCCSCC1 | -5.77
Cn1cccc1C(=O)N1CCC2(CC1)CN(c1cncnc1)C(=O)CO2 | 4.35
Cc1nc(CN2CCN(C(=O)c3sccc3C)CC2)cs1 | 0.96
Cc1nn(C)c(C)c1C1COCCN1c1ncncc1Br (stereo unspecified) | -8.9
COCCCNC(=O)CN(C)C1CCCN(c2cccnn2)C1 (stereo unspecified) | -2.51
CN1CCC(c2cccc(CCC(=O)NCC(N)=O)n2)CC1 | -20.1
Cc1cnn(CCNC(C)C(=O)NCCc2cccs2)c1 (stereo unspecified) | -9.38
CCOCCCNC(=O)CCSCc1csc(C)n1 | -3.57
O=C1CCC2(CCCN(CCn3cc(Cl)cn3)C2)CN1C1CCCC1 (stereo unspecified) | 4.71
Cc1cnccc1-n1nc(C(C)C)nc1CCc1cnccn1 | 1.92
CC(C)c1cc(C2CCN(C(=O)Cn3nc4ccccc4n3)CC2)[nH]n1 | 0.685

Structure (SMILES) | cytotoxicity at 10 µM [%]
COc1ccc(S(=O)(=O)NCCCc2nnc3nc(C)cc(C)n23)cc1 | 5.05
Cc1c(C(=O)N2CCS(=O)(=O)CC2)nnn1-c1ccc2ncccc2c1 | -5.82
CC1CN(Cc2ccc(-n3cccn3)cc2)CCO1 (stereo unspecified) | -7.18
CN(C)Cc1csc(-c2nccn2Cc2ccc(C(=O)O)cc2)c1 | -1.3
COc1ccc(Br)cc1SCCS(C)(=O)=O | 2.71
O=c1n(CCSCCOc2ccc(Br)cc2)nc2ccccn12 | 10
O=C(c1cccc(N2CCCC2=O)c1)N1CCCC(n2cccn2)C1 (stereo unspecified) | -8.22
Cc1cc(NC(=O)CN2CCc3nn(C)c(=O)cc3C2)on1 | -1.45
CC(C)c1noc(CN2CCN(C(=O)OC(C)(C)C)C(C)C2)n1 (stereo unspecified) | 2.24
CC(C)CN1CCCC12CCN(c1nncs1)C2 (stereo unspecified) | 1.81
Cc1nn(-c2ccccn2)c(C)c1[C@@H]1C=C[C@@H](NC(=O)NC(C)C)C1 | 1.52
CN(C)[C@@H]1CO[C@H](CNC(=O)c2ccccc2)[C@H]1O | -1.9
CCc1n[nH]c(C2CN(Cc3nc(C4CC4)no3)CCO2)n1 (stereo unspecified) | -10.8
COc1ccc(S(=O)(=O)N2CC(CC(=O)O)c3ccccc32)cc1 (stereo unspecified) | 6.04
CCN(CC)CCCNCC1CCOC(C)(C)C1 (stereo unspecified) | -6.01
Cc1cc(C)cc(OCCC(=O)N2CCOCC2c2ncon2)c1 (stereo unspecified) | -8.72
Cc1ccc(CC2COCCN(S(=O)(=O)c3ccccc3)C2)nc1 (stereo unspecified) | -4.48
O=C(CNc1ccc(OC2CCOC2)cc1)NCc1cccs1 (stereo unspecified) | 3.43
Cc1oc(-c2ccco2)nc1CNC1CCCN(c2cccnn2)C1 (stereo unspecified) | -2.87
CCC(=O)N1CCC2(CC1)CC(CC(N)=O)c1ccc(F)cc12 (stereo unspecified) | 11.8
O=C(NC1CC1)c1ccn(COc2c(Cl)cccc2Cl)n1 | 7.36
CN(C)CCN1C(=O)CCC12CCCN(C(=O)C1CC=CC1)CC2 (stereo unspecified) | 3.7
Cc1nn(C)c(N2CCOCC2)c1CNC1CCCCNC1=O (stereo unspecified) | 5.84

Structure (SMILES) | cytotoxicity at 10 µM [%]
c1ccc(NCc2cn3c(n2)CN(Cc2cccs2)CC3)nc1 | 5.22
Cc1ccc(NCCCNC(=O)NCc2c(C)cc(C)[nH]c2=O)nc1 | -45.2
CCn1cnnc1CNS(=O)(=O)N1CCCC1c1ccco1 (stereo unspecified) | -141
Cn1nc(Cn2ccnc2)c2c1CN(C(=O)c1ccc[nH]1)C2 | -62.7
OC(CN1CCCCCCC1)c1ccc(OC(F)(F)F)cc1 (stereo unspecified) | -11.2
CC(C)(C)c1cn2c(n1)C(CNCc1cnn3ccccc13)CCC2 (stereo unspecified) | -13.4
CCCn1cnnc1CNC(=O)CC1C(=O)NCCN1C(C)C (stereo unspecified) | 0.445
CCn1nc(C)cc1NC(=O)CCn1nc(C)c(Br)c1C | 10.8
Cc1noc(C)c1CN1CC2(CCN(C(=O)c3ccoc3C)C2)CC1=O (stereo unspecified) | 7.78
COCCNc1ccc(CC2CCCNC2)cn1 (stereo unspecified) | 7.29
O=S(=O)(CC1CCCCO1)Nc1cnn(Cc2ccccc2)c1 (stereo unspecified) | 4.34
COCC1CN(c2ncccn2)Cc2cnn(CC3CC3)c21 (stereo unspecified) | 6.68
CCC(C)N(Cc1cccnc1)C(=O)CCSC (stereo unspecified) | 0.305
O=C(Cc1cccs1)N1CC[C@H]2[C@H]1CCN2Cc1cccnc1 | 2.41
Cc1nc(Nc2ccccn2)cc(C2CCCN2C2CCOCC2)n1 (stereo unspecified) | -18.1
O=C(NCC(O)c1cccc(F)c1)C1CCN(C2CCCCC2)CC1 (stereo unspecified) | 7.07
CCn1nc2c(cc1=O)CN(Cc1nc3ccccc3c(=O)[nH]1)CC2 | -4.71
CC(O)CN1CCN(C(=O)c2ccn(-c3ccc(F)cc3)n2)CC1 (stereo unspecified) | -6.11
CS(=O)(=O)N1CCCCCC1C1CCN(c2ncccn2)CC1 (stereo unspecified) | -7.98
